According to PMC8963331 (Toxicological Sciences, 2022):

What was measured:
Assay type in all cases: in vivo
[1] = Rat repeat-dose toxicity studies: plasma toxicokinetics; settings: for AUC(0-t) / Cmax: plasma, po; for AUC(0-t) / Cmax / Mean Cave: last day of dosing; for Cmax: Mean Cmax
[2] = Rat 4-, 13-, 26-week repeat-dose general toxicity studies; settings: both, Sprague-Dawley (Crl:CD), rat, in vivo, oral
Procedure, shortened: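 Crl:CD Sprague Dawley rats, 7–8 weeks old at start, dosed daily by oral gavage (10 ml/kg) at 0 (vehicle), 30, 100 or 1000 mg/kg/day for 4, 13 or 26 weeks. n = 10/sex/group, plus 4-week dose-free recovery (n = 5/sex). Rats fasted overnight. Hematology, coagulation and clinical chemistry sampled at baseline, end of dosing and end of recovery. Sexes pooled; treated groups compared with vehicle; variance homogeneity by […] Levene test.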

[3] = Rabbit EFD study: maternal and fetal plasma toxicokinetics
[4] = maternal rabbit, GD 19, 30 and 60 mg/kg/day

Cc1cc(Nc2cc3ncccc3c(N[C@@H]3C[C@H]4CC[C@@H](C3)N4CCC#N)n2)n[nH]1 [izencitinib, Izencitinib]
AUC(0-t) ([1]; female, Sprague-Dawley (Crl:CD), rat, 100 mg/kg/day, Mean AUC0–24, rat female, 100 mg/kg/day oral, 26 weeks): 127 ng·h/mL
Cmax ([1]; female, Sprague-Dawley (Crl:CD), rat, 100 mg/kg/day, rat female, 100 mg/kg/day oral, 26 weeks): 32.5 ng/mL
AUC(0-t) ([1]; female, Sprague-Dawley (Crl:CD), rat, 1000 mg/kg/day, Mean AUC0–24, rat female, 1000 mg/kg/day oral, 26 weeks): 453 ng·h/mL
Cmax ([1]; female, Sprague-Dawley (Crl:CD), rat, 1000 mg/kg/day, rat female, 1000 mg/kg/day oral, 26 weeks): 96.3 ng/mL
AUC(0-t) ([1]; female, Sprague-Dawley, rat, 30 mg/kg/day, Mean AUC0–24, rat female, 30 mg/kg/day oral, 4 weeks): 25.7 ng·h/mL
AUC(0-t) ([1]; female, Sprague-Dawley, rat, 30 mg/kg/day, Mean AUC0–24, rat female, 30 mg/kg/day oral, 13 weeks): 54.6 ng·h/mL
AUC(0-t) ([1]; female, Sprague-Dawley, rat, 100 mg/kg/day, Mean AUC0–24, rat female, 100 mg/kg/day oral, 4 weeks): 70.5 ng·h/mL
AUC(0-t) ([1]; female, Sprague-Dawley, rat, 100 mg/kg/day, Mean AUC0–24, rat female, 100 mg/kg/day oral, 13 weeks): 227 ng·h/mL
AUC(0-t) ([1]; female, Sprague-Dawley, rat, 1000 mg/kg/day, Mean AUC0–24, rat female, 1000 mg/kg/day oral, 4 weeks): 384 ng·h/mL
AUC(0-t) ([1]; male, Sprague-Dawley (Crl:CD), rat, 30 mg/kg/day, Mean AUC0–24, rat male, 30 mg/kg/day oral, 26 weeks): 34.6 ng·h/mL
Cmax ([1]; male, Sprague-Dawley (Crl:CD), rat, 30 mg/kg/day, rat male, 30 mg/kg/day oral, 26 weeks): 4.52 ng/mL
AUC(0-t) ([1]; male, Sprague-Dawley (Crl:CD), rat, 100 mg/kg/day, Mean AUC0–24, rat male, 100 mg/kg/day oral, 26 weeks): 95.7 ng·h/mL
Cmax ([1]; male, Sprague-Dawley (Crl:CD), rat, 100 mg/kg/day, rat male, 100 mg/kg/day oral, 26 weeks): 15.8 ng/mL
AUC(0-t) ([1]; male, Sprague-Dawley (Crl:CD), rat, 1000 mg/kg/day, Mean AUC0–24, rat male, 1000 mg/kg/day oral, 26 weeks): 384 ng·h/mL
Cmax ([1]; male, Sprague-Dawley (Crl:CD), rat, 1000 mg/kg/day, rat male, 1000 mg/kg/day oral, 26 weeks): 60.6 ng/mL
AUC(0-t) ([1]; male, Sprague-Dawley, rat, 30 mg/kg/day, Mean AUC0–24, rat male, 30 mg/kg/day oral, 4 weeks): 23.4 ng·h/mL
AUC(0-t) ([1]; male, Sprague-Dawley, rat, 30 mg/kg/day, Mean AUC0–24, rat male, 30 mg/kg/day oral, 13 weeks): 58.2 ng·h/mL
AUC(0-t) ([1]; male, Sprague-Dawley, rat, 100 mg/kg/day, Mean AUC0–24, rat male, 100 mg/kg/day oral, 4 weeks): 71.3 ng·h/mL
AUC(0-t) ([1]; male, Sprague-Dawley, rat, 100 mg/kg/day, Mean AUC0–24, rat male, 100 mg/kg/day oral, 13 weeks): 131 ng·h/mL
AUC(0-t) ([1]; male, Sprague-Dawley, rat, 1000 mg/kg/day, Mean AUC0–24, rat male, 1000 mg/kg/day oral, 4 weeks): 335 ng·h/mL
AUC(0-t) ([1]; male, Sprague-Dawley, rat, 1000 mg/kg/day, Mean AUC0–24, rat male, 1000 mg/kg/day oral, 13 weeks): 452 ng·h/mL
nonclinical:clinical systemic AUC margin at the NOAEL ([1]; rat 26-week study, 1000 mg/kg/day, vs human 300 mg QD): 8 fold
Mean Cave ([1]; rat female, 30 mg/kg/day oral, 4 weeks): 1.07 ng/mL
Mean Cave ([1]; rat female, 30 mg/kg/day oral, 13 weeks): 2.28 ng/mL
Mean Cave ([1]; rat female, 30 mg/kg/day oral, 26 weeks): 0.700 ng/mL
Mean Cave ([1]; rat female, 100 mg/kg/day oral, 4 weeks): 2.94 ng/mL
Mean Cave ([1]; rat female, 100 mg/kg/day oral, 13 weeks): 9.46 ng/mL
Mean Cave ([1]; rat female, 100 mg/kg/day oral, 26 weeks): 5.29 ng/mL
Mean Cave ([1]; rat female, 1000 mg/kg/day oral, 4 weeks): 16.0 ng/mL
Mean Cave ([1]; rat female, 1000 mg/kg/day oral, 13 weeks): 63.8 ng/mL
Mean Cave ([1]; rat female, 1000 mg/kg/day oral, 26 weeks): 18.9 ng/mL
Mean Cave ([1]; rat male, 30 mg/kg/day oral, 4 weeks): 0.975 ng/mL
Mean Cave ([1]; rat male, 30 mg/kg/day oral, 13 weeks): 2.43 ng/mL
Mean Cave ([1]; rat male, 30 mg/kg/day oral, 26 weeks): 1.44 ng/mL
Mean Cave ([1]; rat male, 100 mg/kg/day oral, 4 weeks): 2.97 ng/mL
Mean Cave ([1]; rat male, 100 mg/kg/day oral, 13 weeks): 5.46 ng/mL
Mean Cave ([1]; rat male, 100 mg/kg/day oral, 26 weeks): 3.99 ng/mL
Mean Cave ([1]; rat male, 1000 mg/kg/day oral, 4 weeks): 14.0 ng/mL
Mean Cave ([1]; rat male, 1000 mg/kg/day oral, 13 weeks): 18.8 ng/mL
Mean Cave ([1]; rat male, 1000 mg/kg/day oral, 26 weeks): 16.0 ng/mL
plasma Cave:protein-corrected JAK IC50 ratio ([1]; rat, 30 mg/kg/day): < 1 ×
plasma Cave:uncorrected JAK IC50 ratio ([1]; rat, 30 mg/kg/day): < 1 ×
plasma concentrations versus uncorrected human JAK IC50 threshold ([1]; rat, 100 mg/kg/day): only briefly rose above
plasma Cave:protein-corrected JAK IC50 ratio ([1]; rat, 1000 mg/kg/day): < 1
plasma Cave:uncorrected JAK IC50 ratio ([1]; rat, 1000 mg/kg/day): 1–3 ×
NOAEL at 26 weeks [2]: 1000 mg/kg/day
plasma Cave:protein-corrected JAK IC50 ratio ([3]; maternal rabbit, 10 mg/kg/day): < 1 ×
plasma Cave:uncorrected JAK IC50 ratio ([3]; maternal rabbit, 10 mg/kg/day): < 1 ×
Mean Cave ([3]; maternal rabbit, GD 7, 10 mg/kg/day oral): 0.365 ng/mL
Mean Cave ([3]; maternal rabbit, GD 7, 30 mg/kg/day oral): 3.28 ng/mL
Mean Cave ([3]; maternal rabbit, GD 7, 60 mg/kg/day oral): 21.8 ng/mL
Mean Cave ([3]; maternal rabbit, GD 19, 10 mg/kg/day oral): 0.754 ng/mL
plasma Cave:uncorrected JAK IC50 ratio ([3]; maternal rabbit, GD 19, 30 mg/kg/day): 1 ×
Mean Cave ([3]; maternal rabbit, GD 19, 30 mg/kg/day oral): 18.7 ng/mL
plasma Cave:uncorrected JAK IC50 ratio ([3]; maternal rabbit, GD 19, 60 mg/kg/day): 6 ×
Mean Cave ([3]; maternal rabbit, GD 19, 60 mg/kg/day oral): 76.7 ng/mL
plasma Cave:protein-corrected JAK IC50 ratios [3, 4]: < 1 ×
time at supratherapeutic plasma levels [3, 4]: 6 to 9 h
nonclinical:clinical AUC ratio at the NOAEL ([3]; rabbit EFD study, 60 mg/kg/day, vs human 300 mg QD): 33 fold
fetal plasma concentrations, all other samples ([3]; rabbit fetuses, undetectable, limit of quantitation): < 1 ng/mL
concentration at 3 h ([3]; rabbit, fetal plasma, oral, 60 mg/kg/day): 1.55 ng/mL
